Species on record: Rattus norvegicus
Experiment: Saluretic property (excretion of Na+ in rat)
Format: ADME, organism-based
Settings: in vivo
Method in brief: (§1)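 Rats dosed orally; urinary Na+ excretion (microequiv) scored per dose level. Each score is the geometric mean of three animals per cage, with three cages per dose.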

SMILES	Saluretic potency
CC(C)(C)c1cc(I)c2c(c1)CNS(=O)(=O)O2	< 0.3 u equiv
CC(C)(C)c1cc(Cl)c(O)c(CNS(N)(=O)=O)c1	< 0.3 u equiv
CC(C)(C)c1cc(I)c(O)c(CNC2=NCCN2)c1	< 0.3 u equiv
COc1c(Cl)cc(Cl)c(Cl)c1CN.Cl	< 0.3 u equiv
CC(C)(C)c1cc(I)c(O)c(CNC2CCCCC2)c1.Cl	< 0.3 u equiv
CC(C)(C)c1cc(I)c2c(c1)CNC(=O)O2	0.9 u equiv
CC(C)(C)c1cc(I)c(O)c(CNC2=NCCC2)c1.Cl	< 0.3 u equiv
CC(C)(C)c1cc(I)c(OS(C)(=O)=O)c(CN)c1.Cl	< 0.3 u equiv
CC(C)(C)c1cc(I)c(O)c(CNC2=NCCO2)c1	< 0.3 u equiv
CC(C)(C)c1cc(I)c(O)c(CN=C(N)N)c1	< 0.3 u equiv
CC(C)(C)OC(=O)NCc1cc(C(C)(C)C)cc(I)c1O	< 0.3 u equiv
O=CNCc1c(O)c(Cl)cc(Cl)c1Cl	< 0.3 u equiv
O=C(NCc1c(O)c(Cl)cc(Cl)c1Cl)C(Cl)(Cl)Cl	< 0.3 u equiv
COc1c(I)cc(C(C)(C)C)cc1CN.Cl	< 0.3 u equiv
CC(C)(C)c1cc(Cl)c2c(c1)CNC(=O)CO2	< 0.3 u equiv
Oc1c(Cl)cc(Cl)c(Cl)c1CN1CCCCC1	< 0.3 u equiv
CC(C)(C)c1cc(Cl)c2c(c1)CNCCO2.Cl	< 0.3 u equiv
CC(C)(C)c1cc(I)c(O)c(C[N+](C)(C)C)c1.[I-]	< 0.3 u equiv
CCN(CC)C(=O)COc1c(I)cc(C(C)(C)C)cc1CN.Cl	< 0.3 u equiv
CC(C)(C)c1cc(Cl)c(O)c(C[n+]2ccccc2)c1.[Cl-]	< 0.3 u equiv
CC(C)(C)c1cc(I)c(O)c(CNC(N)=O)c1	< 0.3 u equiv
CN(Cc1c(O)c(Cl)cc(Cl)c1Cl)CC1CCCO1 (stereo not given)	< 0.3 u equiv

Each compound was assayed on Rattus norvegicus (assay: Saluretic property (excretion of Na+ in rat after PO dosing)). Settings: in vivo.
Format: ADME, organism-based
Method in brief: as §1

SMILES	Saluretic potency
CC(C)(C)c1cc(I)c2c(c1)CNS(=O)(=O)O2	< 0.2 u equiv
CC(C)(C)c1cc(Cl)c(O)c(CNS(N)(=O)=O)c1	< 0.2 u equiv
CC(C)(C)c1cc(I)c(O)c(CNC2=NCCN2)c1	< 0.2 u equiv
COc1c(Cl)cc(Cl)c(Cl)c1CN.Cl	< 0.2 u equiv
CC(C)(C)c1cc(I)c(O)c(CNC2CCCCC2)c1.Cl	< 0.2 u equiv
CC(C)(C)c1cc(I)c2c(c1)CNC(=O)O2	0.7 u equiv
CC(C)(C)c1cc(I)c(O)c(CNC2=NCCC2)c1.Cl	< 0.2 u equiv
CC(C)(C)c1cc(I)c(OS(C)(=O)=O)c(CN)c1.Cl	< 0.2 u equiv
CC(C)(C)c1cc(I)c(O)c(CNC2=NCCO2)c1	< 0.2 u equiv
CC(C)(C)c1cc(I)c(O)c(CN=C(N)N)c1	< 0.2 u equiv
CC(C)(C)OC(=O)NCc1cc(C(C)(C)C)cc(I)c1O	< 0.2 u equiv
O=CNCc1c(O)c(Cl)cc(Cl)c1Cl	< 0.2 u equiv
O=C(NCc1c(O)c(Cl)cc(Cl)c1Cl)C(Cl)(Cl)Cl	< 0.2 u equiv
COc1c(I)cc(C(C)(C)C)cc1CN.Cl	< 0.2 u equiv
CC(C)(C)c1cc(Cl)c2c(c1)CNC(=O)CO2	< 0.2 u equiv
Oc1c(Cl)cc(Cl)c(Cl)c1CN1CCCCC1	< 0.2 u equiv
CC(C)(C)c1cc(Cl)c2c(c1)CNCCO2.Cl	< 0.2 u equiv
CC(C)(C)c1cc(I)c(O)c(C[N+](C)(C)C)c1.[I-]	0.2 u equiv
CCN(CC)C(=O)COc1c(I)cc(C(C)(C)C)cc1CN.Cl	< 0.2 u equiv
CC(C)(C)c1cc(Cl)c(O)c(C[n+]2ccccc2)c1.[Cl-]	< 0.2 u equiv
CC(C)(C)c1cc(I)c(O)c(CNC(N)=O)c1	< 0.2 u equiv
CN(Cc1c(O)c(Cl)cc(Cl)c1Cl)CC1CCCO1 (stereo not given)	< 0.2 u equiv

Each compound was assayed on Canis familiaris (assay: Saluretic property was estimated by the excretion of Na+ in dog administered intravenously; microequiv of Na+/min at 5 mg/kg iv stat, 0-99). Settings: in vivo.
Format: ADME, organism-based, Canis lupus familiaris
Set-up: dose 5 mg/kg, route intravenous
Method in brief: (§2)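 Dogs of 15-20 kg were given a single stat intravenous dose of 5 mg/kg and Na+ excretion was measured in microequiv/min. The score is the average of two dogs, or three where designated.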

SMILES	Saluretic potency
CC(C)(C)c1cc(Cl)c(O)c(C[n+]2ccc(N)cc2)c1.[Cl-]	0 u equiv min-1
CC(C)(C)c1cc(Cl)c(O)c(CNS(N)(=O)=O)c1	0 u equiv min-1
CC(C)(C)c1cc(I)c(O)c(CNC2=NCCN2)c1	0 u equiv min-1
COc1c(Cl)cc(Cl)c(Cl)c1CN.Cl	0 u equiv min-1
O=CNCc1c(O)c(Cl)cc(Cl)c1Cl	0 u equiv min-1
COc1c(I)cc(C(C)(C)C)cc1CN.Cl	0 u equiv min-1
Oc1c(Cl)cc(Cl)c(Cl)c1CN1CCCCC1	0 u equiv min-1
CC(C)(C)c1cc(Cl)c2c(c1)CNCCO2.Cl	0 u equiv min-1
CC(C)(C)c1cc(I)c(O)c(C[N+](C)(C)C)c1.[I-]	0 u equiv min-1
CCN(CC)C(=O)COc1c(I)cc(C(C)(C)C)cc1CN.Cl	0 u equiv min-1
CC(C)(C)c1cc(Cl)c(O)c(C[n+]2ccccc2)c1.[Cl-]	0 u equiv min-1
CC(C)(C)c1cc(I)c(O)c(CNC(N)=O)c1	0 u equiv min-1
COc1c(I)cc(C(C)(C)C)cc1C[N+](C)(C)C.[I-]	0 u equiv min-1

These compounds were tested on Canis familiaris (assay: Saluretic property was estimated by the excretion of Na+ in dog administered intravenously; microequiv of Na+/min at 5 mg/kg iv stat, 250-399). Settings: in vivo.
Format: ADME, organism-based, Canis lupus familiaris
Set-up: dose 5 mg/kg, route intravenous
Method in brief: as §2

SMILES	Saluretic potency
O=C(NCc1c(O)c(Cl)cc(Cl)c1Cl)C(Cl)(Cl)Cl	400 u equiv min-1
CN(Cc1c(O)c(Cl)cc(Cl)c1Cl)CC1CCCO1 (stereo not given)	250 u equiv min-1

What follows are compounds tested on Rattus norvegicus (assay: Saluretic property was estimated by the excretion of Na+ in rat administered orally; microequiv of Na+ at 16.5 mg/kg […]). Settings: in vivo.
Format: ADME, organism-based
Set-up: dose 16.5 mg/kg
Method in brief: as §1

SMILES	Saluretic potency
CC(C)(C)c1cc(I)c2c(c1)CNC(=O)O2	0.4 u equiv

Source: ChEMBL document CHEMBL1122081, “2-(Aminomethyl)phenols, a new class of saluretic agents. 4. Effects of oxygen and/or nitrogen substitution” (J Med Chem, 1982)
